Values after ≈ are worked out from the molar mass of the structure shown.
What was measured:
Assay type in all cases: functional
Pseudomonas aeruginosa [1] = assay: Antibacterial activity against Pseudomonas aeruginosa ATCC 27853 assessed as inhibition of bacterial growth after 24 hrs by microbroth dilution method
Procedure, shortened: (§1)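 Bacterial inoculum set to 1×10^5 CFU with sterile saline. Test agents and reference drugs, from DMSO stocks, diluted in Mueller-Hinton broth to 512, 256, 128, 64, 32, 16, 8, 4, 2, 1 and 0.5 µg/mL. Inoculated dilutions incubated 37 °C for 24 h.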

Staphylococcus aureus [2] = assay: Antibacterial activity against Staphylococcus aureus assessed as inhibition of bacterial growth after 24 hrs by microbroth dilution method; procedure, shortened: as §1
Pseudomonas aeruginosa [3] = assay: Antibacterial activity against Pseudomonas aeruginosa assessed as inhibition of bacterial growth after 24 hrs by microbroth dilution method; procedure, shortened: as §1
Acinetobacter baumannii = assay: Antibacterial activity against Acinetobacter baumannii assessed as inhibition of bacterial growth after 24 hrs by microbroth dilution method; procedure, shortened: as §1
Staphylococcus aureus [4] = assay: Antibacterial activity against Staphylococcus aureus ATCC 29213 assessed as inhibition of bacterial growth after 24 hrs by microbroth dilution method
Procedure, shortened: (§2)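 Inoculum adjusted in sterile saline to 1×10^5 CFU. Compounds dissolved in DMSO as stock, then diluted in Mueller-Hinton broth as a two-fold series from 512 to 0.5 µg/mL (11 levels). Inoculated dilutions incubated at 37 °C for 24 h, and the MIC recorded.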

Escherichia coli [5] = assay: Antibacterial activity against Escherichia coli ATCC 25922 assessed as inhibition of bacterial growth after 24 hrs by microbroth dilution method; procedure, shortened: as §1
Staphylococcus aureus [6] = assay: Antibacterial activity against methicillin resistant Staphylococcus aureus assessed as inhibition of bacterial growth after 24 hrs by microbroth dilution method; procedure, shortened: as §2
Staphylococcus aureus [7] = assay: Antibacterial activity against Staphylococcus aureus ATCC 25923 assessed as inhibition of bacterial growth after 24 hrs by microbroth dilution method; procedure, shortened: as §1
Escherichia coli [8] = assay: Antibacterial activity against Escherichia coli assessed as inhibition of bacterial growth after 24 hrs by microbroth dilution method; procedure, shortened: as §1
Klebsiella pneumoniae = assay: Antibacterial activity against Klebsiella pneumoniae assessed as inhibition of bacterial growth after 24 hrs by microbroth dilution method; procedure, shortened: as §1
Enterococcus faecalis = assay: Antibacterial activity against Enterococcus faecalis assessed as inhibition of bacterial growth after 24 hrs by microbroth dilution method; procedure, shortened: as §1
Staphylococcus aureus [9] = assay: Potency index, ratio of norfloxacin MIC to compound MIC for antibacterial activity against Staphylococcus aureus incubated for 24 hrs by microbroth dilution method

Row | SMILES | MIC (Pseudomonas aeruginosa [1]) [µg/mL] | MIC (Staphylococcus aureus [2]) [µg/mL] | MIC (Pseudomonas aeruginosa [3]) [µg/mL] | MIC (Acinetobacter baumannii) [µg/mL] | MIC (Staphylococcus aureus [4]) [µg/mL] | MIC (Escherichia coli [5]) [µg/mL] | MIC (Staphylococcus aureus [6]) [µg/mL] | MIC (Staphylococcus aureus [7]) [µg/mL] | MIC (Escherichia coli [8]) [µg/mL] | MIC (Klebsiella pneumoniae) [µg/mL] | MIC (Enterococcus faecalis) [µg/mL] | Ratio (Staphylococcus aureus [9])
1 | Cc1ccc2c(c1)ncn2Cc1cc(O)c2c(c1)C(=O)c1cccc(O)c1C2=O | 64 (≈ 166 µM) | 32 (≈ 83.2 µM) | 32 (≈ 83.2 µM) | 64 (≈ 166 µM) | 32 (≈ 83.2 µM) | 32 (≈ 83.2 µM) | 64 (≈ 166 µM) | 32 (≈ 83.2 µM) | 64 (≈ 166 µM) | 64 (≈ 166 µM) | 32 (≈ 83.2 µM) | –
2 | O=C1c2cccc(O)c2C(=O)c2c(O)cc(Cn3c4ccccc4c4ccccc43)cc21 | 64 (≈ 153 µM) | 8 (≈ 19.1 µM) | 64 (≈ 153 µM) | 64 (≈ 153 µM) | 32 (≈ 76.3 µM) | 64 (≈ 153 µM) | 32 (≈ 76.3 µM) | 16 (≈ 38.1 µM) | 128 (≈ 305 µM) | 128 (≈ 305 µM) | 128 (≈ 305 µM) | –
3 | O=C1c2cccc(O)c2C(=O)c2c(O)cc(Cn3cnc([N+](=O)[O-])c3)cc21 | 32 (≈ 87.6 µM) | 16 (≈ 43.8 µM) | 64 (≈ 175 µM) | 32 (≈ 87.6 µM) | 16 (≈ 43.8 µM) | 32 (≈ 87.6 µM) | 64 (≈ 175 µM) | 16 (≈ 43.8 µM) | 64 (≈ 175 µM) | 128 (≈ 350 µM) | 128 (≈ 350 µM) | –
4 | O=C1c2cccc(O)c2C(=O)c2c(O)cc(CCl)cc21 | 32 (≈ 111 µM) | 64 (≈ 222 µM) | 64 (≈ 222 µM) | 64 (≈ 222 µM) | 128 (≈ 443 µM) | 32 (≈ 111 µM) | 32 (≈ 111 µM) | 64 (≈ 222 µM) | 128 (≈ 443 µM) | 32 (≈ 111 µM) | 256 (≈ 887 µM) | –
5 | O=C1c2cccc(O)c2C(=O)c2c(O)cc(Cn3cnc4ccccc43)cc21 | 32 (≈ 86.4 µM) | 32 (≈ 86.4 µM) | 64 (≈ 173 µM) | 32 (≈ 86.4 µM) | 32 (≈ 86.4 µM) | 16 (≈ 43.2 µM) | 32 (≈ 86.4 µM) | 8 (≈ 21.6 µM) | 32 (≈ 86.4 µM) | 64 (≈ 173 µM) | 16 (≈ 43.2 µM) | –
6 | Cc1ncc([N+](=O)[O-])n1Cc1cc(O)c2c(c1)C(=O)c1cccc(O)c1C2=O | 32 (≈ 84.4 µM) | 4 (≈ 10.5 µM) | 64 (≈ 169 µM) | 32 (≈ 84.4 µM) | 128 (≈ 337 µM) | 64 (≈ 169 µM) | 64 (≈ 169 µM) | 16 (≈ 42.2 µM) | 128 (≈ 337 µM) | 128 (≈ 337 µM) | 128 (≈ 337 µM) | 2
7 | O=C1c2cccc(O)c2C(=O)c2c(O)cc(CSc3nc4ccccc4[nH]3)cc21 | 64 (≈ 159 µM) | 4 (≈ 9.94 µM) | 128 (≈ 318 µM) | 16 (≈ 39.8 µM) | 16 (≈ 39.8 µM) | 128 (≈ 318 µM) | 32 (≈ 79.5 µM) | 128 (≈ 318 µM) | 64 (≈ 159 µM) | 64 (≈ 159 µM) | 32 (≈ 79.5 µM) | –
8 | O=C1c2cccc(O)c2C(=O)c2c(O)cc(Cn3cncn3)cc21 | 32 (≈ 99.6 µM) | 8 (≈ 24.9 µM) | 32 (≈ 99.6 µM) | 32 (≈ 99.6 µM) | 32 (≈ 99.6 µM) | 64 (≈ 199 µM) | 32 (≈ 99.6 µM) | 16 (≈ 49.8 µM) | 64 (≈ 199 µM) | 64 (≈ 199 µM) | 128 (≈ 398 µM) | –
9 | CCc1nc2ccccc2n1Cc1cc(O)c2c(c1)C(=O)c1cccc(O)c1C2=O | 64 (≈ 161 µM) | 64 (≈ 161 µM) | 64 (≈ 161 µM) | 64 (≈ 161 µM) | 64 (≈ 161 µM) | 32 (≈ 80.3 µM) | 64 (≈ 161 µM) | 128 (≈ 321 µM) | 64 (≈ 161 µM) | 64 (≈ 161 µM) | 16 (≈ 40.2 µM) | –

— ChEMBL document CHEMBL4732030, “Aloe-emodin derived azoles as a new structural type of potential antibacterial agents: design, synthesis, and evaluation of the action on membrane, DNA, and MRSA DNA isomerase” (RSC Med Chem, 2021)
